NOD2 RIPK2 PPI: blocks binding of human NOD2 to RIPK2 | CHO BLA complementation NOD2-RIPK2, CCF4 ratio | inhibition, % at 4.98 µM | actives 0.38% (n = 360,000) | AID 624267; in the data active = inhibition above about 21%
SKN-1 inh: C. elegans SKN-1 inhibition; C. elegans VP596 Pgst-4::GFP/RFP ratio, acrylamide-induced, 24 h; actives 0.49% (n = 360,000); inhibition, % at 21.8 µM;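 active = interference check ratio from 0.5 to 1.5 plus GFP to RFP signal ratio inhibition reaching or exceeding a fixed threshold, cut at about 30% in these data, passing the limit was not always enough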
MT1-MMP act inh: blocks activation of human MT1-MMP; P50281; actives 0.061% (n = 360,000); HT1080 RFP-PRO-GFP cells, GFP/RFP ratio fluorescence, overnight; percent of plate control window, DMSO zero; GFP/RFP ratio change, % at 20 µM;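 active = GFP/RFP ratio change of at least 30% with cell ATP level not reduced by more than half and red fluorescence within 50% of control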
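Test system: HT1080 RFP-PRO-GFP cells; Benchmarks: DMSO and RFP-L50D-GFP cell wells; Timing: cells overnight before dosing, compound overnight, 37 °C, 5% CO2; Compound: one 20 µM compound dose with 1% DMSO; Read-out: GFP/RFP fluorescence ratio.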
TLR9-MyD88 block: TLR9-MyD88 interaction inhibition | CHO BLA complementation TLR9-MyD88, CCF4 FRET ratio | inhibition, % at 4.98 µM | actives 0.21% (n = 340,000) | AID 504734;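 active = inhibition above the mean over all tested compounds plus 3 SD, cut at about 21% in these data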
TLR4-MyD88 BLA: inhibitors of human TLR4-MyD88 binding | HeLa CL3-4 TLR4/MyD88 BLA complementation, FRET ratio | inhibition, % at 8.4 µM | actives 0.18% (n = 200,000) | AID 861; in the data active = inhibition above about 25%
Hits are given with their value; - = inactive; . = not tested or not shown. An excerpt weighted towards active compounds, which were near 0.99% of everything screened.

SMILES	NOD2 RIPK2 PPI	SKN-1 inh	MT1-MMP act inh	TLR9-MyD88 block	TLR4-MyD88 BLA
CC(C)(C)NC(=O)C(c1ccc(C#N)cc1)n1c(=O)c(-c2ccccc2)nc2ccccc21 (stereo not drawn)	-	-	-	.	.
O=C(C=Cc1ccco1)c1ccc2ccccc2c1	-	63	-	-	.
Fc1ccc(-n2nnc(-c3cccnc3)n2)cc1	-	56	-	-	-
Nc1cnc(CNc2ccccc2Cl)cn1	-	-	-	-	.
O=C(Nc1cccc(OC(F)(F)F)c1)C1Cc2c(-c3ccc4c(c3)OCO4)ccnc2O1 (stereo not drawn)	-	-	-	.	.
c1ccc(OCCSc2nc3ccccc3o2)cc1	-	38.6	-	-	-
O=C(O)c1ccccc1-c1ccccc1C(=O)Nc1ccc2c(c1)oc(=O)c1ccccc12	-	36.2	-	-	.
CCOC(=O)C1=CN(Cc2ccco2)S(=O)(=O)N(CC)C1c1ccc(C(F)(F)F)cc1 (stereo not drawn)	-	-	-	-	.
C(=NNc1nnn(Cc2ccccc2)n1)c1ccccc1	-	-	-	-	.
Cc1ccc(CSc2nnc(-c3ccco3)o2)cc1	-	82	-	-	-
O=C(/C=C/c1ccco1)c1ccc(O)cc1	.	.	.	.	-
COc1ccc(N=Cc2cc(Cc3ccccc3Cl)cc([N+](=O)[O-])c2O)cc1OC	-	38.2	-	-	-
C#CCNC(=O)c1csc([C@@H]2O[C@H](CO)[C@@H](O)[C@H]2O)n1	-	-	-	.	.
Cc1cc(C)cc(NC(=O)C2CCN(c3cnccn3)CC2)c1	-	-	-	-	-
CC(O)CC(=O)O (stereo not drawn)	-	41	-	-	.
Cc1cc(-c2csc(NC(=O)c3ccc(=O)n(C)n3)n2)c(C)n1CC1CCCO1 (stereo not drawn)	-	39	-	-	-
CCCOc1ccc(-c2nnc(-c3ccco3)o2)cc1	-	79	-	-	-
Cc1noc(C)c1S(=O)(=O)N(C)C[C@H]1OCc2cnnn2CCCC(=O)N([C@H](C)CO)C[C@H]1C	-	-	-	-	.
CCCOc1ccc(C(=O)Nc2ccc(Cl)cn2)cc1	-	41	-	-	-
c1ccc(-n2nc3c(ccc4cnnc43)[nH]2)cc1	-	31	-	-	-
Cc1ccc(-c2csc3nc(C)n(N)c(=O)c23)o1	-	-	-	-	-
Cc1c(C(=O)NCCC2=CCCCC2)oc2ccc(S(=O)(=O)N3CCOCC3)cc12	-	37	-	-	-
COc1ccc(C(=O)/C=C2/C(=O)Nc3ccccc32)cc1OC	-	-	-	-	.
COC(=O)c1cn(NC(=O)C2CCCO2)c(=O)c2ccccc12 (stereo not drawn)	-	-	-	-	-
O=C(O)c1ccccc1-c1ccccc1C(=O)Nc1ccc2c(c1)C(=O)c1ccccc1-2	-	-	-	-	.
SMILES	NOD2 RIPK2 PPI	SKN-1 inh	MT1-MMP act inh	TLR9-MyD88 block	TLR4-MyD88 BLA
COC(CNC(=O)C(=O)Nc1cc2c3c(c1)CCN3C(=O)CC2)OC	-	-	-	-	.
COc1ccc(-c2nnc(-c3ccc(Br)o3)o2)cc1OC	-	35.9	-	-	-
Cc1cc(C)n(-c2ccc(C(=O)Oc3ccc4c(c3)OCO4)cc2)n1	-	37	-	-	-
COc1ccc2c3c(ccc2c1)C(=O)/C(=C/O)CC3	-	-	-	-	.
COc1ccc(CN(C)C2c3ccccc3-c3ccccc32)cc1	-	-	-	-	-
Cc1cc(NS(=O)(=O)c2ccc(NC(=O)c3cc(-c4cccnc4)nc4ccc(Cl)cc34)cc2)no1	-	37	-	-	-
c1ccc2c(c1)OCCc1c-2[nH]c2ccccc12	-	52	-	-	.
O=C(Nc1cc(C(F)(F)F)ccc1N1CCCCC1)C1=COCCO1	-	39	-	-	.
CCN(CC)c1ccc(/C=N/NC(=O)c2cccc(S(=O)(=O)Nc3ccccc3OC)c2)cc1	-	-	-	-	-
CCCSc1ccc2nc(-c3ccccc3)cn2c1	-	50	-	-	-
COC(=O)c1c(NC(=S)NN2CCN(C)CC2)sc2c1CCC(C)C2 (stereo not drawn)	-	34.7	-	-	-
COC(=O)c1oc2ccc(Cl)cc2c1-n1cccc1	-	37	-	-	-
O=[N+]([O-])c1cccc(-c2noc(-c3ccco3)n2)c1	-	52.7	-	-	.
O=C(CNC(=O)c1cccs1)Nc1ncccc1O	-	-	-	-	.
CCCOC(=O)c1cc(=O)[nH]c2ccccc12	-	37	-	-	-
O=C1c2cccc3c(N4CCCCC4)ccc(c23)C(=O)N1c1ccccn1	-	-	-	-	-
CC1(C)c2ccccc2C(=O)c2ccccc21	-	45.6	-	-	.
c1ccc(CSc2nnc(-c3ccco3)o2)cc1	-	-	-	-	.
CCN(Cc1nc(-c2ccc(C)cc2)no1)C(=O)c1ccco1	-	-	-	-	.
CCN(C(=O)CN1C(=O)S/C(=C\c2cccc(Cl)c2)C1=O)C1CCS(=O)(=O)C1 (stereo not drawn)	-	37	-	-	.
O=C(NCc1cccs1)c1csc([C@@H]2O[C@H](CO)[C@H](O)[C@H](O)[C@H]2O)n1	-	43	-	.	.
CCCCCNC(=O)C(C1CC1)n1c(=O)c(-c2ccco2)nc2ccccc21 (stereo not drawn)	-	-	-	.	.
Cc1ccc(Nc2nc(N)nc(CSc3ncccn3)n2)cc1	-	-	-	-	-
O=C(Nc1ccc(-c2nc3cccnc3s2)cc1)c1ccco1	-	46	-	-	-
O=C(NCCc1cnc[nH]1)c1ccc(-c2ccccc2)cc1	-	-	-	-	.
SMILES	NOD2 RIPK2 PPI	SKN-1 inh	MT1-MMP act inh	TLR9-MyD88 block	TLR4-MyD88 BLA
O=C(Nc1cccc(Cl)c1)c1cc(-c2ccco2)on1	-	39	-	-	.
Cc1ccc(S(=O)(=O)N2CCC(=O)CC2)cc1	-	-	-	-	.
Brc1ccc(CSc2nnc(-c3ccco3)o2)cc1	-	94	-	-	-
O=C(Nc1ccccc1)OCCCc1ccccc1	-	35	-	-	-
Cc1ccc(-n2c(SCC(=O)N3CCOCC3)nnc2-c2ccncc2)cc1C	-	-	-	-	.
CCCNC(=O)COC(=O)c1[nH]c(C)c(C(=O)OCC)c1C	-	35	-	-	-
O=[N+]([O-])c1cccc(-c2nc(-c3ccccc3)no2)c1	-	-	-	-	-
Cc1ccc(S(=O)(=O)N2CCN(C(=O)c3nn(C(C)C)c(=O)c4ccccc34)CC2)cc1C	-	-	-	-	-
Cc1ccc(Nc2nc(N)nc(CSc3nnc(-c4ccncc4)o3)n2)cc1	-	46	-	-	-
COc1ccc(S(=O)(=O)Cc2ccc(C(=O)NCc3ccccc3)o2)cc1	-	-	-	-	.
O=C(CCCCn1ccc(=O)[nH]c1=O)Nc1ccc(O)c(C(=O)O)c1	-	-	-	-	.

Compound activity (PubChem BioAssay)
